From ChEMBL document CHEMBL3102739, “Synthesis and antiproliferative activity of conformationally restricted 1,2,3-triazole analogues of combretastatins in the sea urchin embryo model and against human cancer cell lines” (Bioorg Med Chem, 2014)

What was measured:
MDA-MB-468 = test: Growth inhibition of human MDA-MB-468 cells after 48 hrs by SRB assay; format: functional; conditions: MDA-MB-468, 48 h
[1] = Growth inhibition of human Hs578T cells after 48 hrs by SRB assay; format: functional; conditions: Hs-578T
BT-549 = test: Growth inhibition of human BT549 cells after 48 hrs by SRB assay; format: functional; conditions: BT-549, 48 h
MDA-MB-231 = test: Growth inhibition of human MDA-MB-231 cells after 48 hrs by SRB assay; format: functional; conditions: MDA-MB-231, 48 h
DU-145 = test: Growth inhibition of human DU145 cells after 48 hrs by SRB assay; format: functional; conditions: DU-145, 48 h
MCF7 = test: Growth inhibition of human MCF7 cells after 48 hrs by SRB assay; format: functional; conditions: MCF7, 48 h
[2] = Growth inhibition of human UO31 cells after 48 hrs by SRB assay; format: functional; conditions: UO-31, 48 h
PC-3 = test: Growth inhibition of human PC3 cells after 48 hrs by SRB assay; format: functional; conditions: PC-3, 48 h
TK-10 = test: Growth inhibition of human TK10 cells after 48 hrs by SRB assay; format: functional; conditions: TK-10, 48 h
[3] = Growth inhibition of human RXF393 cells after 48 hrs by SRB assay; format: functional; conditions: RXF 393, 48 h
SN12C = test: Growth inhibition of human SN12C cells after 48 hrs by SRB assay; format: functional
ACHN = test: Growth inhibition of human ACHN cells after 48 hrs by SRB assay; format: functional
CAKI-1 = test: Growth inhibition of human CAKI-1 cells after 48 hrs by SRB assay; format: functional; conditions: CAKI-1, 48 h
786-0 = test: Growth inhibition of human 786-0 cells after 48 hrs by SRB assay; format: functional; conditions: 786-0, 48 h
A498 = test: Growth inhibition of human A498 cells after 48 hrs by SRB assay; format: functional; conditions: A498, 48 h
SK-OV-3 = test: Growth inhibition of human SKOV3 cells after 48 hrs by SRB assay; format: functional; conditions: SK-OV-3, 48 h
[4] = Growth inhibition of human NCI-ADR-RES cells after 48 hrs by SRB assay; format: functional
OVCAR-8 = test: Growth inhibition of human OVCAR8 cells after 48 hrs by SRB assay; format: functional; conditions: OVCAR-8, 48 h
[5] = Growth inhibition of human OVCAR4 cells after 48 hrs by SRB assay; format: functional; conditions: OVCAR-4, 48 h
[6] = Growth inhibition of human OVCAR5 cells after 48 hrs by SRB assay; format: functional; conditions: OVCAR-5, 48 h
OVCAR-3 = test: Growth inhibition of human OVCAR3 cells after 48 hrs by SRB assay; format: functional; conditions: OVCAR-3, 48 h
IGROV-1 = test: Growth inhibition of human IGROV1 cells after 48 hrs by SRB assay; format: functional; conditions: IGROV-1, 48 h
[7] = Growth inhibition of human UACC257 cells after 48 hrs by SRB assay; format: functional; conditions: UACC-257, 48 h
UACC-62 = test: Growth inhibition of human UACC62 cells after 48 hrs by SRB assay; format: functional; conditions: UACC-62, 48 h
SK-MEL-5 = test: Growth inhibition of human SK-MEL-5 cells after 48 hrs by SRB assay; format: functional; conditions: SK-MEL-5, 48 h
SK-MEL-28 = test: Growth inhibition of human SK-MEL-28 cells after 48 hrs by SRB assay; format: functional; conditions: SK-MEL-28, 48 h
MDA-MB-435 = test: Growth inhibition of human MDA-MB-435 cells after 48 hrs by SRB assay; format: functional; conditions: MDA-MB-435, 48 h
M14 = test: Growth inhibition of human M14 cells after 48 hrs by SRB assay; format: functional; conditions: M14, 48 h
SNB-75 = test: Growth inhibition of human SNB75 cells after 48 hrs by SRB assay; format: functional; conditions: SNB-75, 48 h
[8] = Growth inhibition of human SF539 cells after 48 hrs by SRB assay; format: functional; conditions: SF-539, 48 h
SF-295 = test: Growth inhibition of human SF295 cells after 48 hrs by SRB assay; format: functional; conditions: SF-295, 48 h
SF-268 = test: Growth inhibition of human SF268 cells after 48 hrs by SRB assay; format: functional; conditions: SF-268, 48 h
SW-620 = test: Growth inhibition of human SW620 cells after 48 hrs by SRB assay; format: functional; conditions: SW-620, 48 h
KM12 = test: Growth inhibition of human KM12 cells after 48 hrs by SRB assay; format: functional; conditions: KM12, 48 h
HT-29 = test: Growth inhibition of human HT-29 cells after 48 hrs by SRB assay; format: functional; conditions: HT-29, 48 h
HCT-15 = test: Growth inhibition of human HCT15 cells after 48 hrs by SRB assay; format: functional; conditions: HCT-15, 48 h
[9] = Growth inhibition of human HCC2998 cells after 48 hrs by SRB assay; format: functional; conditions: HCC 2998, 48 h
HCT-116 = test: Growth inhibition of human HCT116 cells after 48 hrs by SRB assay; format: functional; conditions: HCT-116, 48 h
COLO 205 = test: Growth inhibition of human COLO205 cells after 48 hrs by SRB assay; format: functional; conditions: COLO 205, 48 h
NCI-H522 = test: Growth inhibition of human NCI-H522 cells after 48 hrs by SRB assay; format: functional; conditions: NCI-H522, 48 h
NCI-H460 = test: Growth inhibition of human NCI-H460 cells after 48 hrs by SRB assay; format: functional; conditions: NCI-H460, 48 h
NCI-H322M = test: Growth inhibition of human NCI-H322M cells after 48 hrs by SRB assay; format: functional
NCI-H23 = test: Growth inhibition of human NCI-H23 cells after 48 hrs by SRB assay; format: functional; conditions: NCI-H23, 48 h
NCI-H226 = test: Growth inhibition of human NCI-H226 cells after 48 hrs by SRB assay; format: functional; conditions: NCI-H226, 48 h
HOP-62 = test: Growth inhibition of human HOP62 cells after 48 hrs by SRB assay; format: functional; conditions: HOP-62, 48 h
A549 = test: Growth inhibition of human A549 cells after 48 hrs by SRB assay; format: functional; conditions: A549, 48 h
RPMI-8226 = test: Growth inhibition of human RPMI8226 cells after 48 hrs by SRB assay; format: functional; conditions: RPMI-8226, 48 h
SR = test: Growth inhibition of human SR cells after 48 hrs by SRB assay; format: functional
MOLT-4 = test: Growth inhibition of human MOLT4 cells after 48 hrs by SRB assay; format: functional; conditions: MOLT-4, 48 h
K562 = test: Growth inhibition of human K562 cells after 48 hrs by SRB assay; format: functional; conditions: K562, 48 h
CCRF-CEM = test: Growth inhibition of human CCRF-CEM cells after 48 hrs by SRB assay; format: functional
HL-60(TB) = test: Growth inhibition of human HL-60(TB) cells after 48 hrs by SRB assay; format: functional; conditions: HL-60, 48 h
Paracentrotus lividus [10] = test: Antimitotic activity against sea urchin embryo free-swimming blastula model assessed as embryo spinning compound treated at 8 to 10 hrs post-fertilization measured after 0.25 to 20 hrs; format: functional, Blastula stage
Paracentrotus lividus [11] = test: Antimitotic activity against sea urchin embryo model assessed as cleavage arrest of fertilized egg compound treated at 8 to 20 mins post-fertilization and 45 to 55 mins prior to first mitotic cycle completion measured 2.5 to 5.5 hrs post-fertilization; format: functional
How it was run: (§1)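 Fertilized eggs are exposed 8–20 min after fertilization to 2-fold decreasing concentrations. Stocks are 10 mM in DMSO, then diluted 10-fold in 95% EtOH; final DMSO is at most 0.05% and EtOH at most 1%. Embryos are kept as a monolayer, up to 2000 embryos/mL, in filtered seawater at room temperature. The value is the threshold concentration giving cleavage alteration, embryo death before hatching or full mitotic arrest. Duplicates were run.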

Paracentrotus lividus [12] = test: Antimitotic activity against sea urchin embryo model assessed as cleavage alteration of fertilized egg compound treated at 8 to 20 mins post-fertilization and 45 to 55 mins prior to first mitotic cycle completion measured 2.5 to 5.5 hrs post-fertilization; format: functional; how it was run: as §1

Question: For `COc1ccc(-c2nn[nH]c2-c2cc(OC)c3c(c2)OCO3)cc1`, which GI50 (MDA-MB-468) is on record?
Answer: 19 nM

Question: What about the GI50 [1] of the same compound?
Answer: 22 nM

Question: And the GI50 (BT-549)?
Answer: 121 nM

Question: What about the GI50 (MDA-MB-231) of the same compound?
Answer: 45 nM

Question: And the GI50 (DU-145)?
Answer: 32 nM

Question: And the GI50 (MCF7)?
Answer: < 10 nM

Question: What about the GI50 [2] of the same compound?
Answer: 51 nM

Question: And the GI50 (PC-3)?
Answer: 35 nM

Question: What about the GI50 (TK-10) of the same compound?
Answer: 14700 nM

Question: And the GI50 [3]?
Answer: 17 nM

Question: And the GI50 (SN12C)?
Answer: 61 nM

Question: And the GI50 (ACHN)?
Answer: 40 nM

Question: What about the GI50 (CAKI-1) of the same compound?
Answer: 11 nM

Question: And the GI50 (786-0)?
Answer: 32 nM

Question: And the GI50 (A498)?
Answer: < 10 nM

Question: What about the GI50 (SK-OV-3) of the same compound?
Answer: 23 nM

Question: And the GI50 [4]?
Answer: < 10 nM

Question: What about the GI50 (OVCAR-8) of the same compound?
Answer: 40 nM

Question: What about the GI50 [5] of the same compound?
Answer: 518 nM

Question: What about the GI50 [6] of the same compound?
Answer: 49 nM

Question: And the GI50 (OVCAR-3)?
Answer: 10 nM

Question: And the GI50 (IGROV-1)?
Answer: 23 nM

Question: And the GI50 [7]?
Answer: 23000 nM

Question: What about the GI50 (UACC-62) of the same compound?
Answer: < 10 nM

Question: What about the GI50 (SK-MEL-5) of the same compound?
Answer: 29 nM

Question: And the GI50 (SK-MEL-28)?
Answer: 35 nM

Question: What about the GI50 (MDA-MB-435) of the same compound?
Answer: < 10 nM

Question: And the GI50 (M14)?
Answer: 13 nM

Question: What about the GI50 (SNB-75) of the same compound?
Answer: 16 nM

Question: And the GI50 [8]?
Answer: 17 nM

Question: And the GI50 (SF-295)?
Answer: < 10 nM

Question: And the GI50 (SF-268)?
Answer: 101 nM

Question: What about the GI50 (SW-620) of the same compound?
Answer: 14 nM

Question: What about the GI50 (KM12) of the same compound?
Answer: 23 nM

Question: And the GI50 (HT-29)?
Answer: 34 nM

Question: What about the GI50 (HCT-15) of the same compound?
Answer: < 10 nM

Question: What about the GI50 [9] of the same compound?
Answer: 44 nM

Question: And the GI50 (HCT-116)?
Answer: 19 nM

Question: And the GI50 (COLO 205)?
Answer: 255 nM

Question: And the GI50 (NCI-H522)?
Answer: < 10 nM

Question: What about the GI50 (NCI-H460) of the same compound?
Answer: 11 nM

Question: And the GI50 (NCI-H322M)?
Answer: 57 nM

Question: What about the GI50 (NCI-H23) of the same compound?
Answer: 33 nM

Question: And the GI50 (NCI-H226)?
Answer: 294 nM

Question: What about the GI50 (HOP-62) of the same compound?
Answer: < 10 nM

Question: And the GI50 (A549)?
Answer: 24 nM

Question: What about the GI50 (RPMI-8226) of the same compound?
Answer: 33 nM

Question: And the GI50 (SR)?
Answer: < 10 nM

Question: What about the GI50 (MOLT-4) of the same compound?
Answer: 63 nM

Question: And the GI50 (K562)?
Answer: < 10 nM

Question: And the GI50 (CCRF-CEM)?
Answer: 26 nM

Question: And the GI50 (HL-60(TB))?
Answer: 23 nM

Question: What about the EC (Paracentrotus lividus [10]) of the same compound?
Answer: 0.05 µM

Question: What about the EC (Paracentrotus lividus [11]) of the same compound?
Answer: 0.002 µM

Question: And the EC (Paracentrotus lividus [12])?
Answer: 0.0005 µM
